ChEMBL document CHEMBL1148977, “Inhibitory effects of bufadienolides on interleukin-6 in MH-60 cells” (J Nat Prod, 2004)

Key:
MH60 [1] = assay: Growth inhibition of IL-6-independent mouse MH60 cells after 72 hrs by MTT assay; format: functional, cell-based; details: MH60, 72 h
Outline: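 Mouse B-cell/myeloma hybridoma MH-60 subline adapted to grow without IL-6 (rhIL-6 withdrawn gradually), kept in RPMI 1640 + 10% FCS with no rhIL-6. 0.5 × 10^4 cells/well pre-incubated 24 h at 37 °C, 5% CO2, then exposed 72 h to graded compound concentrations. MTT read-out; mean with standard errors of 3–4 experiments.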

MH60 [2] = assay: Growth inhibition of IL6-dependent mouse MH60 cells after 72 hrs by MTT assay in presence of human recombinant IL6; format: functional, cell-based; details: MH60, 72 h
Outline: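 IL-6-dependent MH-60 mouse B-cell/myeloma hybridoma kept in RPMI 1640 + 10% FCS containing 0.5 ng/mL recombinant human IL-6. 0.5 × 10^4 cells/well in rhIL-6 medium pre-incubated 24 h at 37 °C, 5% CO2, then treated 72 h with graded compound concentrations. Growth by MTT; mean with standard errors of 3–4 experiments.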

| SMILES | IC50 (MH60 [1]) [µM] | IC50 (MH60 [2]) [µM] |
| --- | --- | --- |
| CC(=O)O[C@H]1CC[C@@]2(C)[C@H](CC[C@@H]3[C@@H]2CC[C@]2(C)[C@@H](c4ccc(=O)oc4)C[C@H]4O[C@]342)C1 | > 58.7 | > 58.7 |
| CC(C)(C)C(=O)O[C@H]1CC[C@@]2(C)[C@H](CC[C@@H]3[C@@H]2CC[C@]2(C)[C@@H]([C@@]45C=CC(=O)O[C@@H]4O5)C[C@H]4O[C@]342)C1 | 34 | 18.1 |
| C[C@]12CCC(=O)C[C@H]1CC[C@@H]1[C@@H]2CC[C@]2(C)[C@@H](c3ccc(=O)oc3)C[C@H]3O[C@]132 | 8.4 | 2.4 |
| CC(C)(C)C(=O)O[C@H]1CC[C@@]2(C)[C@H](CC[C@@H]3[C@@H]2CC[C@]2(C)[C@@H]([C@]45C=CC(=O)O[C@H]4O5)C[C@H]4O[C@]342)C1 | > 53.2 | 6.8 |
| CCCCC(=O)O[C@H]1CC[C@@]2(C)[C@H](CC[C@@H]3[C@@H]2CC[C@]2(C)[C@@H]([C@@]45C=CC(=O)O[C@@H]4O5)C[C@H]4O[C@]342)C1 | 19.1 | 6.4 |
| C[C@]12CC[C@H](OC=O)C[C@H]1CC[C@@H]1[C@@H]2CC[C@]2(C)[C@@H]([C@]34C=CC(=O)O[C@H]3O4)C[C@H]3O[C@]132 | > 58.4 | 8.9 |
| C[C@]12CC[C@H](OC=O)C[C@H]1CC[C@@H]1[C@@H]2CC[C@]2(C)[C@@H]([C@@]34C=CC(=O)O[C@@H]3O4)C[C@H]3O[C@]132 | 12.9 | 5.6 |
| C[C@]12CC[C@H](O)C[C@H]1CC[C@@H]1[C@@H]2CC[C@]2(C)[C@@H]([C@@]34C=CC(=O)O[C@@H]3O4)C[C@H]3O[C@]132 | 45 | 18.3 |
| CC(=O)O[C@@H]1[C@H]2O[C@]23[C@@H]2CC[C@@H]4C[C@@H](O)CC[C@]4(C)[C@H]2CC[C@]3(C)[C@H]1[C@@]12C=CC(=O)O[C@@H]1O2 | > 54.2 | > 54.2 |
| C[C@]12CCC(=O)C[C@H]1CC[C@@H]1[C@@H]2CC[C@]2(C)[C@@H]([C@@]34C=CC(=O)O[C@@H]3O4)C[C@H]3O[C@]132 | 4.3 | 1.3 |
| C[C@]12CCC(=O)C[C@H]1CC[C@@H]1[C@@H]2CC[C@]2(C)[C@@H]([C@]34C=CC(=O)O[C@H]3O4)C[C@H]3O[C@]132 | 8.3 | 4.3 |
| CCCC(=O)O[C@H]1CC[C@@]2(C)[C@H](CC[C@@H]3[C@@H]2CC[C@]2(C)[C@@H]([C@@]45C=CC(=O)O[C@@H]4O5)C[C@H]4O[C@]342)C1 | 17.5 | 2 |
| CCCC(=O)O[C@H]1CC[C@@]2(C)[C@H](CC[C@@H]3[C@@H]2CC[C@]2(C)[C@@H]([C@]45C=CC(=O)O[C@H]4O5)C[C@H]4O[C@]342)C1 | > 54.8 | 9.4 |
| C[C@]12CC[C@H](OC=O)C[C@H]1CC[C@@H]1[C@@H]2CC[C@]2(C)[C@@H](c3ccc(=O)oc3)C[C@H]3O[C@]132 | > 60.7 | > 60.7 |
| CC(=O)O[C@H]1CC[C@@]2(C)[C@H](CC[C@@H]3[C@@H]2CC[C@]2(C)[C@@H]([C@]45C=CC(=O)O[C@H]4O5)C[C@H]4O[C@]342)C1 | > 56.6 | 5.3 |
| CCCCC(=O)O[C@H]1CC[C@@]2(C)[C@H](CC[C@@H]3[C@@H]2CC[C@]2(C)[C@@H]([C@]45C=CC(=O)O[C@H]4O5)C[C@H]4O[C@]342)C1 | > 53.2 | 11.6 |
| C[C@]12CC[C@H](O)C[C@H]1CC[C@@H]1[C@@H]2CC[C@]2(C)[C@@H]([C@@]34C=CC(=O)O[C@@H]3O4)CC[C@]12O | > 62.2 | > 62.2 |
| C[C@]12CC[C@H](O)C[C@H]1CC[C@@H]1[C@@H]2CC[C@]2(C)[C@@H]([C@]34C=CC(=O)O[C@H]3O4)CC[C@]12O | > 62.2 | > 62.2 |
| CC(=O)O[C@H]1CC[C@@]2(C)[C@H](CC[C@@H]3[C@@H]2CC[C@]2(C)[C@@H]([C@@]45C=CC(=O)O[C@@H]4O5)C[C@H]4O[C@]342)C1 | 21.9 | 14.3 |
| CC(=O)O[C@@H]1[C@H]2O[C@]23[C@@H]2CC[C@@H]4C[C@@H](O)CC[C@]4(C)[C@H]2CC[C@]3(C)[C@H]1[C@]12C=CC(=O)O[C@H]1O2 | > 54.2 | > 54.2 |
| C[C@]12CC[C@H](O)C[C@H]1CC[C@@H]1[C@@H]2CC[C@]2(C)[C@@H]([C@]34C=CC(=O)O[C@H]3O4)C[C@H]3O[C@]132 | > 62.5 | 24.8 |
| C[C@]12CC[C@H](O)C[C@H]1CC[C@@H]1[C@@H]2CC[C@]2(C)[C@@H](c3ccc(=O)oc3)CC[C@]12O [BUFALIN] | > 64.8 | 31.9 |
| C[C@]12CC[C@H](O)C[C@H]1CC[C@@H]1[C@@H]2CC[C@]2(C)[C@@H](c3ccc(=O)oc3)C[C@H]3O[C@]132 [BUFOGENIN] | > 65.1 | 22.9 |
| CC(=O)O[C@H]1C[C@]2(O)[C@@H]3CC[C@@H]4C[C@@H](O)CC[C@]4(C)[C@H]3CC[C@]2(C)[C@H]1c1ccc(=O)oc1 [BUFOTALIN] | > 56.2 | > 56.2 |
| CC(=O)O[C@H]1[C@H]2O[C@]23[C@@H]2CC[C@@H]4C[C@@H](O)CC[C@]4(C)[C@H]2CC[C@]3(C)[C@H]1c1ccc(=O)oc1 [CINOBUFAGIN] | > 56.3 | > 56.3 |
